Data from ChEMBL document CHEMBL1146075, “Synthesis and anti-BVDV activity of acridones as new potential antiviral agents” (J Med Chem, 2006).
In brackets after ≈: the same amount, converted by molar mass. Activity calls are given as the source filed them. The rule behind the calls is not given here.

Columns and labels:
[1] = test system: Human alphaherpesvirus 2; test: Antiviral activity against HSV2 G in E6SM cells; format: functional, organism-based
[2] = test system: Human betaherpesvirus 5; test: Antiviral activity against HCMV Davis in human embryonic lung cells; format: functional, organism-based
[3] = test system: Human betaherpesvirus 5; test: Antiviral activity against HCMV AD169 in human embryonic lung cells; format: functional, organism-based
[4] = test system: Respiratory syncytial virus; test: Antiviral activity against respiratory syncytial virus […] in HeLa cells; format: functional, organism-based
[5] = test system: Human immunodeficiency virus 2; test: Antiviral activity against HIV2 ROD in MT4 cells; format: functional, organism-based
[6] = test system: Coxsackievirus B4; test: Antiviral activity against coxsackie virus B4 in vero cells; format: functional, organism-based
[7] = test system: Vesicular stomatitis virus; test: Antiviral activity against vesicular stomatitis virus in E6SM cells; format: functional, organism-based
[8] = test system: Mammalian orthoreovirus 1; test: Antiviral activity against Reovirus1 in vero cells; format: functional, organism-based
[9] = test system: Human alphaherpesvirus 1; test: Antiviral activity against HSV1 KOS in E6SM cells; format: functional, organism-based
[10] = test system: Bovine viral diarrhea virus 1; test: Antiviral activity against BVDV NADL in MDBK cells; format: functional, organism-based; conditions: Bovine viral diarrhea virus isolates and strains
Summary of the method: (§1)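 MDBK cells seeded 20 × 10^3/well in MEM with 5% heat-inactivated FCS, confluent after 24 h; serial 3-fold compound dilutions added, then virus at MOI 0.5 (line 2: NADL F224S mutant). 5 days at 37 °C, then ethanol fixation and Giemsa staining. CPE scored microscopically 0–10 per well. EC50 by logarithmic interpolation; mean ± SD of at least three experiments.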

[11] = test system: Sindbis virus; test: Antiviral activity against sindbis virus in vero cells; format: functional, organism-based
[12] = test system: Vaccinia virus; test: Antiviral activity against vaccinia virus in E6SM cells; format: functional, organism-based; conditions: Orthopoxvirus vaccinia
[13] = test system: MDBK441; test: Cytotoxicity against MDBK cells; format: functional; conditions: Bos taurus
Summary of the method: (§2)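 Cells seeded the day before, then given serial compound dilutions and left to proliferate 3 days at 37 °C. MDBK: 10^4/well in MEM-FCS. Huh 5-2: 5 × 10^3/well in complete DMEM. Cell number read by MTS/PMS. CC50 is the concentration inhibiting cell growth by 50%.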

[14] = test system: MDBK441; test: Selectivity index (CC50/EC50) for inhibition of BVDV NADL in MDBK cells; format: functional
Summary of the method: (§3)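 SI = CC50/EC50. EC50 comes from a 5-day Giemsa-stained CPE assay in MDBK cells at MOI 0.5; CC50 from a 3-day MTS/PMS proliferation assay. Means of at least three experiments. Line 10 uses the NADL F224S mutant.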

[15] = test system: Punta Toro virus; test: Antiviral activity against Punta Toro virus in vero cells; format: functional, organism-based
[16] = test system: Human immunodeficiency virus 1; test: Antiviral activity against HIV1 3B in MT4 cells; format: functional, organism-based
[17] = test system: Human respirovirus 3; test: Antiviral activity against parainfluenza3 virus in vero cells; format: functional, organism-based
[18] = test system: Huh-5-2; test: Cytotoxicity against human hepatoma Huh5-2 cells; format: functional; summary of the method: as §2
[19] = test system: MDBK441; test: Inhibition of BVDV NADL production in MDBK cells; format: functional, cell-based; conditions: Bos taurus
Summary of the method: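 Supernatants were titrated on MDBK cells seeded at 5 × 10^3/well (10–15% confluent). Cells were infected 24 h later with 10-fold serial dilutions and, after 4 days, ethanol-fixed and Giemsa-stained. CPE was read microscopically; titre by Reed–Muench, as CCID50/mL.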

[20] = test system: MDBK441; test: Selectivity index (CC50/EC50) for inhibition of VP32947-resistant BVDV in MDBK cells; format: functional; summary of the method: as §3
[21] = test system: Bovine viral diarrhea virus 1; test: Antiviral activity against VP32947-resistant BVDV in MDBK cells; format: functional, organism-based; conditions: Bovine viral diarrhea virus isolates and strains; summary of the method: as §1
[22] = test system: MDBK441; test: Inhibition of BVDV NADL RNA production in MDBK cells; format: functional, cell-based; conditions: Bos taurus
Summary of the method: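 Viral RNA came from supernatant, total cellular RNA by kit. One-step TaqMan RT-qPCR: UNG 50 °C 2 min; RT 60 °C 30 min; 95 °C 5 min; 40 cycles of 94 °C 20 s and 62 °C 1 min. Three replicate reactions per sample.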

Structure (SMILES)	Activity [1]	Activity [2]	Activity [3]	Activity [4]	Activity [5]	Activity [6]	Activity [7]	Activity [8]	Activity [9]	EC50 [10] [µg/mL]	Activity [11]	Activity [12]	CC50 [13] [µg/mL]	Selectivity index [14]	Activity [15]	Activity [16]	Activity [17]	also measured
COc1cc(O)c2c(=O)c3cc([N+](=O)[O-])c(Cl)cc3n(C)c2c1	inactive	inactive	inactive	inactive	inactive	inactive	inactive	inactive	inactive	> 83	inactive	inactive	83 (≈ 248 µM)	1	inactive	inactive	inactive	
COc1cc(O)c2c(=O)c3cc([N+](=O)[O-])c(N4CCN(c5ccccn5)CC4)cc3n(C)c2c1	inactive	inactive	inactive	inactive	inactive	inactive	inactive	inactive	inactive	> 100	inactive	inactive	> 100	1	inactive	inactive	inactive	
COc1cc(OC)c2c(=O)c3cc([N+](=O)[O-])c(Cl)cc3n(C)c2c1	inactive	inactive	inactive	inactive	inactive	inactive	inactive	inactive	inactive	> 100	inactive	inactive	> 100	1	inactive	inactive	inactive	
Cn1c2cc(N3CCN(c4ccccn4)CC3)c(N)cc2c(=O)c2c(O)cc(O)cc21	inactive	inactive	inactive	inactive	inactive	inactive	inactive	inactive	inactive		inactive	inactive	> 100	>200	inactive	inactive	inactive	CC50 [18]: 21 µg/mL (≈ 50.3 µM); EC50 [19]: 2.01 µg/mL (≈ 4.81 µM); Selectivity index [20]: >45; EC50 [21]: 2.24 µg/mL (≈ 5.37 µM); EC50 [22]: 2.3 µg/mL (≈ 5.51 µM)
COc1cc(OC)c2c(=O)c3cc(N)c(Cl)cc3n(C)c2c1	inactive	inactive	inactive	inactive	inactive	inactive	inactive	inactive	inactive	> 100	inactive	inactive	> 100	1	inactive	inactive	inactive	
COc1cc(O)c2c(=O)c3cc(N)c(N4CCN(c5ccccn5)CC4)cc3n(C)c2c1	inactive	inactive	inactive	inactive	inactive	inactive	inactive	inactive	inactive		inactive	inactive	> 100	>25	inactive	inactive	inactive	
CCCN(CCC)CCSc1n[nH]c2c3ccccc3nc-2n1										0.009 (≈ 0.0273 µM)			> 1	>111				Selectivity index [20]: 1; EC50 [21]: > 1 µg/mL
COc1cc(O)c2c(=O)c3cc(N)c(Cl)cc3n(C)c2c1	inactive	inactive	inactive	inactive	inactive	inactive	inactive	inactive	inactive		inactive	inactive	> 33	>47	inactive	inactive	inactive	
COc1cc(OC)c2c(=O)c3cc(N)c(N4CCN(c5ccccn5)CC4)cc3n(C)c2c1	inactive	inactive	inactive	inactive	inactive	inactive	inactive	inactive	inactive	> 100	inactive	inactive	> 100	1	inactive	inactive	inactive	
C[C@@]1(O)[C@H](O)[C@@H](CO)O[C@H]1n1cnc2c(N)ncnc21										0.22 (≈ 0.782 µM)			> 14	>63				Selectivity index [20]: >38; EC50 [21]: 0.37 µg/mL (≈ 1.32 µM)
Cn1c2cc(Cl)c(N)cc2c(=O)c2c(O)cc(O)cc21	inactive	inactive	inactive	inactive	inactive	inactive	inactive	inactive	inactive		inactive	inactive	5 (≈ 17.2 µM)	13	inactive	inactive	inactive	
COc1cc(OC)c2c(=O)c3cc([N+](=O)[O-])c(N4CCN(c5ccccn5)CC4)cc3n(C)c2c1	inactive	inactive	inactive	inactive	inactive	inactive	inactive	inactive	inactive	18 (≈ 37.9 µM)	inactive	inactive	> 100	>6	inactive	inactive	inactive	
